{"source": "ChEMBL document CHEMBL1123799", "about": "“Cardiotonic agents. 1. Novel 8-aryl-substituted imidazo[1,2-a]- and -[1,5-a]pyridines and imidazo[1,5-a]pyridinones as potential positive inotropic agents” (J Med Chem, 1987)", "key": {"Felis catus": {"organism": "Felis catus", "assay": "Inotropic activity as dose required to cause 20% positive or negative change in contractile force of papillary muscle from cat", "assay_type": "functional, Muscle tissue", "outline": "(§1)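 Papillary muscle (<1 mm diameter, ≥3 mm long) held isometric at 35 °C in bicarbonate saline (pH 7.3-7.5, 95% O2/5% CO2). Muscles under 500 mg/mm² force discarded. Compounds in water added to the bath at 1:1000, with a 15-min wash between doses. Norepinephrine 10 μM added last as internal standard. Force normalized to cross-sectional area (weight/length). Mean of ≥3 determinations.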"}, "Mustela putorius furo [1]": {"organism": "Mustela putorius furo", "assay": "Inotropic activity as dose required to cause 20% positive or negative change in contractile force of papillary muscle from ferret", "assay_type": "functional, Muscle tissue", "outline": "as §1"}, "Canis familiaris [2]": {"organism": "Canis familiaris", "assay": "Electrophysiological activity as concentration causing 20 % increase in the functional refractory period of canine ventricular muscle.", "parameters": "species or system Canis lupus familiaris, Muscle tissue", "outline": "(§2)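 Right-ventricle papillary muscle strips (5-6 mm × 1-2 mm) in a 3.5-mL bath, superfused with oxygenated saline at 36 ± 0.5 °C. Diastolic threshold set with 2 ms bipolar stimuli at 4000 ms cycle length. Paced at 4× threshold for 60 min. FRP found at 1000 ms cycle length with a premature S2 after every tenth S1 at shortening intervals. Various concentrations superfused, one compound per strip.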"}, "[3]": {"assay": "Ability to inhibit canine cardiac cAMP phosphodiesterase III", "outline": "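Crude enzyme from dog cardiac muscle homogenate, taken by differential centrifugation between 700g and 165000g. Assay at 37 °C with 10^-6 M cAMP plus [3H]cAMP (10^5 cpm/mL), 40 mM Tris pH 8.0, 10 mM MgCl2, 2.5 mM mercaptoethanol, 0.05 mg/mL BSA and 0.1 mg/mL enzyme. AMP and cAMP separated by PEI-cellulose ion-exchange TLC and counted by scintillation. Triplicate, up to 100 μM.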"}, "Canis familiaris [4]": {"organism": "Canis familiaris", "assay": "Electrophysiological activity as concentration of the drug causing 20 % increase in the functional refractory period of canine ventricular muscle.", "parameters": "species or system Canis lupus familiaris, Muscle tissue", "outline": "as §2"}, "Mustela putorius furo [5]": {"organism": "Mustela putorius furo", "assay": "Inotropic activity as dose required to cause 20% positive or negative change in contractile force of papillary muscle from ferret"}}, "note": "pIC50: −log10 of the molar value.", "data": [{"smiles": "COC(=O)c1nc(O)n2cccc(-c3ccc(-n4ccnc4C)cc3)c12", "values": [{"measurement": "CF C20", "setting": "Felis catus", "value": 30, "unit": "µM"}]}, {"smiles": "Cc1ccc(-c2cccn3c(O)ncc23)cc1", "values": [{"measurement": "CF C20", "setting": "Felis catus", "value": 6, "unit": "µM"}]}, {"smiles": "Cc1ncc2c(-c3ccccc3)cccn12", "values": [{"measurement": "CF C20", "setting": "Mustela putorius furo [1]", "value": -20, "unit": "µM"}]}, {"smiles": "Cc1ncc2n1CCC=C2c1ccccc1", "values": [{"measurement": "CF C20", "setting": "Felis catus", "value": 10, "unit": "µM"}]}, {"smiles": "Oc1ccc(-c2cccn3ccnc23)cc1", "values": [{"measurement": "CF C20", "setting": "Felis catus", "value": 15, "unit": "µM"}, {"measurement": "FRP C20", "setting": "Canis familiaris [2]", "value": -18, "unit": "µM"}]}, {"smiles": "CCOc1ccc(-c2cccn3c(C)ncc23)cc1", "values": [{"measurement": "CF C20", "setting": "Felis catus", "value": -100, "unit": "µM"}]}, {"smiles": "CCOc1ccc(C2=CCCn3c2cnc3C)cc1", "values": [{"measurement": "CF C20", "setting": "Felis catus", "value": 20, "unit": "µM"}, {"measurement": "FRP C20", "setting": "Canis familiaris [2]", "value": 30, "unit": "µM"}]}, {"smiles": "Cc1nccn1-c1ccc(-c2cccn3c(C)nc(Br)c23)cc1", "values": [{"measurement": "CF C20", "setting": "Felis catus", "value": 1, "unit": "µM"}, {"measurement": "pIC50", "setting": "[3]", "value": 4.52}, {"measurement": "FRP C20", "setting": "Canis familiaris [4]", "value": 17, "unit": "µM"}]}, {"smiles": "CC(=O)Nc1ccc(C2=CCCn3c2cnc3C)cc1", "values": [{"measurement": "CF C20", "setting": "Felis catus", "value": 10, "unit": "µM"}, {"measurement": "FRP C20", "setting": "Canis familiaris [2]", "value": 40, "unit": "µM"}]}, {"smiles": "CCCCNC(=O)NC1CCN(c2ncnc3cc(OC)c(OC)cc23)CC1", "note": "[BUQUINERAN]", "values": [{"measurement": "CF C20", "setting": "Mustela putorius furo [1]", "value": 7, "unit": "µM"}]}, {"smiles": "C1=C(c2ccc(-n3ccnc3)cc2)c2nccn2CC1", "values": [{"measurement": "CF C20", "setting": "Felis catus", "value": 29, "unit": "µM"}, {"measurement": "pIC50", "setting": "[3]", "value": 3.26}, {"measurement": "FRP C20", "setting": "Canis familiaris [2]", "value": 100, "unit": "µM"}]}, {"smiles": "C1=C(c2ccccc2)c2nccn2CC1", "values": [{"measurement": "CF C20", "setting": "Felis catus", "value": -15, "unit": "µM"}]}, {"smiles": "CSc1ccc(C(=O)c2[nH]c(=O)[nH]c2C)cc1", "note": "[ENOXIMONE]", "values": [{"measurement": "CF C20", "setting": "Felis catus", "value": 3, "unit": "µM"}]}, {"smiles": "Cc1ncc2n1CCC=C2c1ccc(-n2ccnc2)cc1", "values": [{"measurement": "CF C20", "setting": "Felis catus", "value": 9, "unit": "µM"}, {"measurement": "FRP C20", "setting": "Canis familiaris [2]", "value": 14, "unit": "µM"}]}, {"smiles": "Nc1ccc(C2=CCCn3ccnc32)cc1", "values": [{"measurement": "CF C20", "setting": "Felis catus", "value": -5, "unit": "µM"}]}, {"smiles": "CCc1nccn1-c1ccc(C2=CCCn3c2cnc3CC)cc1", "values": [{"measurement": "CF C20", "setting": "Felis catus", "value": 0.8, "unit": "µM"}, {"measurement": "FRP C20", "setting": "Canis familiaris [2]", "value": 9, "unit": "µM"}]}, {"smiles": "c1ccc(-c2cccn3ccnc23)cc1", "values": [{"measurement": "CF C20", "setting": "Felis catus", "value": 1, "unit": "µM"}, {"measurement": "FRP C20", "setting": "Canis familiaris [2]", "value": 10, "unit": "µM"}]}, {"smiles": "CS(=O)(=O)Nc1ccc(-c2cccn3ccnc23)cc1", "values": [{"measurement": "CF C20", "setting": "Felis catus", "value": 10, "unit": "µM"}, {"measurement": "pIC50", "setting": "[3]", "value": "< 3.00"}, {"measurement": "FRP C20", "setting": "Canis familiaris [2]", "value": 50, "unit": "µM"}]}, {"smiles": "Nc1ccc(-c2cccn3ccnc23)cc1", "values": [{"measurement": "CF C20", "setting": "Felis catus", "value": 15, "unit": "µM"}]}, {"smiles": "COC(=O)c1nc(O)n2cccc(-c3ccc(C)cc3)c12", "values": [{"measurement": "CF C20", "setting": "Felis catus", "value": -40, "unit": "µM"}]}, {"smiles": "c1cc(-c2ccc(-n3ccnc3)cc2)c2nccn2c1", "values": [{"measurement": "CF C20", "setting": "Felis catus", "value": 30, "unit": "µM"}, {"measurement": "pIC50", "setting": "[3]", "value": 3.66}]}, {"smiles": "Cc1ncc2n1CCC=C2c1ccc(NS(C)(=O)=O)cc1", "values": [{"measurement": "CF C20", "setting": "Felis catus", "value": 2, "unit": "µM"}, {"measurement": "FRP C20", "setting": "Canis familiaris [2]", "value": 10, "unit": "µM"}]}, {"smiles": "Cc1nccn1-c1ccc(C2=CCCn3c2cnc3C)cc1", "values": [{"measurement": "CF C20", "setting": "Felis catus", "value": 5, "unit": "µM"}, {"measurement": "pIC50", "setting": "[3]", "value": 3.82}, {"measurement": "FRP C20", "setting": "Canis familiaris [2]", "value": 5, "unit": "µM"}]}, {"smiles": "CCOC(=O)c1nc(O)n2cccc(-c3ccccc3)c12", "values": [{"measurement": "CF C20", "setting": "Mustela putorius furo [5]", "value": -10, "unit": "µM"}]}, {"smiles": "Cc1ncc2n1CCC=C2c1ccc(O)cc1", "values": [{"measurement": "CF C20", "setting": "Felis catus", "value": 30, "unit": "µM"}, {"measurement": "FRP C20", "setting": "Canis familiaris [2]", "value": 100, "unit": "µM"}]}, {"smiles": "Cc1nccn1-c1ccc(-c2cccn3c(C)ncc23)cc1", "values": [{"measurement": "CF C20", "setting": "Felis catus", "value": 13, "unit": "µM"}, {"measurement": "pIC50", "setting": "[3]", "value": 4.19}, {"measurement": "FRP C20", "setting": "Canis familiaris [2]", "value": 80, "unit": "µM"}]}, {"smiles": "Cc1ncc2n1CCCC2c1ccc(NS(C)(=O)=O)cc1", "note": "(configuration not stated)", "values": [{"measurement": "CF C20", "setting": "Mustela putorius furo [1]", "value": 0.8, "unit": "µM"}, {"measurement": "FRP C20", "setting": "Canis familiaris [2]", "value": 80, "unit": "µM"}]}]}
